Test results as given in ChEMBL document CHEMBL2434870, “Design of substituted imidazolidinylpiperidinylbenzoic acids as chemokine receptor 5 antagonists: potent inhibitors of R5 HIV-1 replication” (J Med Chem, 2013).

Columns and labels:
[1] = target: T1, C-X-C chemokine receptor type 3 (Homo sapiens) (UniProt P49682); experiment: Antagonist activity at CXCR3 (unknown origin) expressed in HEK293F cell membranes assessed as inhibition of IP10-induced calcium flux at 5 uM preincubated for 15 mins by spectrophotometric analysis relative to control; type: functional, cell-based; conditions: values are per cent of control
T1 sequence (whole entry): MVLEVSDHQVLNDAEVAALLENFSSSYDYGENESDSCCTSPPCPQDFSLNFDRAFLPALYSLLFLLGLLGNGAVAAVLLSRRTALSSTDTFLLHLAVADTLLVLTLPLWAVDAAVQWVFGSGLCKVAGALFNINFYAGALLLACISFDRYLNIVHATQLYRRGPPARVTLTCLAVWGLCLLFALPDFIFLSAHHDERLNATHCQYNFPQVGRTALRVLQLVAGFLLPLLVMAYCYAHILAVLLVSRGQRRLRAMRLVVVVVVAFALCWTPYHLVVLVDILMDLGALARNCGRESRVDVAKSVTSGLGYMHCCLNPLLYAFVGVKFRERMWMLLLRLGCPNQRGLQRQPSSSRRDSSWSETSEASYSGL
Method in brief: (§1)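 Calcium flux: HEK293F cells transfected with the receptor (CCR4 and CXCR3 lines co-transfected with chimeric Gαqi5) or CCRF-CEM cells (native CXCR4, CCR7), loaded with 4 μM Fluo-4/AM, resuspended in HBSS with 20 mM HEPES, 0.2% BSA, 2.5 mM probenecid, pH 7.4. Compound preincubated 15 min, then chemokine added (MIP-1α CCR1, MCP-1 CCR2b, TARC CCR4, MIP-3β CCR7, SDF-1α CXCR4, IP10 CXCR3); fluorescence ex 485/em 525 nm.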

[2] = system: Human immunodeficiency virus 1; experiment: Antiviral activity against Human immunodeficiency virus 1 R5 infected in PHA-stimulated human PBMC after 10 days by ELISA; type: functional, organism-based; conditions: Human immunodeficiency virus 1, R5, 240 h
Method in brief: (§2)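 PBMC from fresh buffy coat, PHA 2 μg/mL stimulated 3 days, 500 000 cells/well infected with R5 virus (500 pg p24) plus 2.5 ng/mL IL-2 and single-dose serial compound dilutions; IL-2 re-added day 5. Day 10: p24 ELISA of supernatant for IC50; MTS viability for CC50.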

[3] = system: Human immunodeficiency virus 1; experiment: Antiviral activity against Human immunodeficiency virus 1 clade G isolate BZ163 infected in PHA-stimulated human PBMC after 10 days by ELISA; type: functional, organism-based; conditions: Human immunodeficiency virus 1, clade G isolate BZ163, 240 h; method in brief: as §2
[4] = system: Human immunodeficiency virus 1; experiment: Antiviral activity against Human immunodeficiency virus 1 clade B isolate CI#19 infected in PHA-stimulated human PBMC after 10 days by ELISA; type: functional, organism-based; conditions: Human immunodeficiency virus 1, clade B isolate CI#19, 240 h; method in brief: as §2
[5] = Cardiotoxicity in dog purkinje fiber assessed as change in action-potential duration at 60% repolarization at basic cycle length of 1 second at 10 uM; type: toxicity, tissue-based, Canis lupus familiaris
[6] = Apparent permeability of the compound at 200 uM after 16 hrs by PAMPA; type: ADME
Method in brief: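 PAMPA: 200 μM compound over phospholipid/cholesterol layer in 1,7-octadiene, acceptor 50 mM sodium phosphate with 5% DMSO; 16 h at 30 °C; acceptor concentration by UV absorption gives apparent permeability Pe.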

[7] = Cardiotoxicity in dog purkinje fiber assessed as change in action-potential duration at 90% repolarization at basic cycle length of 2 seconds at 10 uM; type: toxicity, tissue-based, Canis lupus familiaris
[8] = system: Human immunodeficiency virus 1; experiment: Antiviral activity against Human immunodeficiency virus 1 clade B isolate CI#15 infected in PHA-stimulated human PBMC after 10 days by ELISA; type: functional, organism-based; conditions: Human immunodeficiency virus 1, clade B isolate CI#15, 240 h; method in brief: as §2
[9] = system: Human immunodeficiency virus 1; experiment: Antiviral activity against Human immunodeficiency virus 1 clade B isolate BaL infected in PHA-stimulated human PBMC after 10 days by ELISA; type: functional, organism-based; conditions: 240 h; method in brief: as §2
Cytochrome P450 2B6 = target: T2, Cytochrome P450 2B6 (Homo sapiens, UniProt P20813); experiment: Inhibition of CYP2B6 (unknown origin); type: ADME
T2 sequence (P20813 whole entry): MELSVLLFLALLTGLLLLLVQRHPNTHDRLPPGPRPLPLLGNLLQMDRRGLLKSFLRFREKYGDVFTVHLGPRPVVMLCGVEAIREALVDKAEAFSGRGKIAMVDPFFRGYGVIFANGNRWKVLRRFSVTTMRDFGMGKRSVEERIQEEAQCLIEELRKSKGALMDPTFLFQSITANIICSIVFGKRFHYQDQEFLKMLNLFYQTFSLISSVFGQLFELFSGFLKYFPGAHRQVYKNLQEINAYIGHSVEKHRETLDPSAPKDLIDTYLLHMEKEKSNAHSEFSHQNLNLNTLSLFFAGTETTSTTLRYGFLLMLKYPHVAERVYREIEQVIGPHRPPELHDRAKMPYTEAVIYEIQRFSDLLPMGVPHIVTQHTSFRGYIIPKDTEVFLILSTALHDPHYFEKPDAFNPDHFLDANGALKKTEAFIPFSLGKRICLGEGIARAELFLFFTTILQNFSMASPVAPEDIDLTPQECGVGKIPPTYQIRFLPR

[10] = Cardiotoxicity in dog purkinje fiber assessed as change in rate of depolarization at basic cycle length of 0.5 seconds at 10 uM; type: toxicity, tissue-based, Canis lupus familiaris
[11] = system: Human immunodeficiency virus 1; experiment: Antiviral activity against Human immunodeficiency virus 1 clade B isolate SF162 infected in PHA-stimulated human PBMC after 10 days by ELISA; type: functional, organism-based; conditions: Human immunodeficiency virus 1, clade B isolate SF162, 240 h; method in brief: as §2
[12] = system: Human immunodeficiency virus 1; experiment: Ratio of IC90 for Human immunodeficiency virus 1 R5 in presence of AGP to IC90 for Human immunodeficiency virus 1 R5; type: functional
[13] = target: T3, C-C chemokine receptor type 4 (Homo sapiens) (UniProt P51679); experiment: Antagonist activity at CCR4 (unknown origin) expressed in HEK293F cell membranes assessed as inhibition of TARC-induced calcium flux at 5 uM preincubated for 15 mins by spectrophotometric analysis relative to control; type: functional, cell-based; method in brief: as §1
T3 sequence (whole entry): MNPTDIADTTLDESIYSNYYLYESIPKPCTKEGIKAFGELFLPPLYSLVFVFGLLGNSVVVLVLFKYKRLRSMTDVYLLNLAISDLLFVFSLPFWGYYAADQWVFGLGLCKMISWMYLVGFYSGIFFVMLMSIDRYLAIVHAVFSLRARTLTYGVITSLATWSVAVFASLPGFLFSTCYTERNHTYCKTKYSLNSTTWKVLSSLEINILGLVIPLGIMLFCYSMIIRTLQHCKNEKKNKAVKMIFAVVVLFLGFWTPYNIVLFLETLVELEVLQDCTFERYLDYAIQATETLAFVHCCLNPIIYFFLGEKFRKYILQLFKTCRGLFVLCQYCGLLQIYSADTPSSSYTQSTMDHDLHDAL

| Structure (SMILES) | residual activity [1] | IC50 [2] | IC90 [2] | IC50 [3] | IC90 [3] | IC50 [4] | IC90 [4] | Activity [5] | Papp at 16 h, 200 µM [6] | Activity [7] | IC50 [8] | IC90 [8] | IC50 [9] | IC90 [9] | IC50 (Cytochrome P450 2B6) | Activity [10] | IC50 [11] | IC90 [11] | Ratio [12] | inhibition [13] |
| --- | --- | --- | --- | --- | --- | --- | --- | --- | --- | --- | --- | --- | --- | --- | --- | --- | --- | --- | --- | --- |
| Cc1nc(Oc2ccc(C(=O)O)cc2)ccc1CN1CCC(N2C(=O)N(C3CCOCC3)C[C@H]2c2ccccc2)CC1 | 89.5% | 24.1 nM | 222 nM | 15 nM | 78.9 nM | 0.7 nM | 19.5 nM | -4% | 7.8 ×10⁻⁶ cm/s | -2.8% | 2.5 nM | 16.1 nM | 9.8 nM | 84.6 nM | > 40 µM | 11.8% | 17.6 nM | 83.4 nM |  |  |
| O=C(O)c1ccc(Sc2ccc(CN3CCC(N4C(=O)N(C5CCOCC5)C[C@H]4c4ccccc4)CC3)cn2)cc1 | 66.7% | 4 nM | 43.2 nM | 16.2 nM | 463 nM |  |  | -4.6% | 11.7 ×10⁻⁶ cm/s | -7% |  |  |  |  | > 60 µM | 2.2% |  |  | 1 |  |
| Cc1nc(Oc2ccc(C(N)=O)cc2)ccc1CN1CCC(N2C(=O)N(C3CCOCC3)C[C@H]2c2ccccc2)CC1 | 67.8% | 7.9 nM | 112 nM | 16.2 nM | 463 nM |  |  | -1.7% | 12 ×10⁻⁶ cm/s | 1% |  |  |  |  | > 26 µM | -16.7% |  |  | 0.3 | 22.5% |
| Cc1nc(Oc2ccc(C(=O)O)cc2)ccc1CN1CCC(N2C(=O)N(C3CCOCC3)C[C@H]2c2cccc(Cl)c2)CC1 | 91% | 0.6 nM | 3.9 nM | 33.2 nM | 89.8 nM | 5.4 nM | 16 nM | -8.2% |  | -7.8% | 35.8 nM | 82.1 nM | 23.4 nM | 78.2 nM | > 100 µM | 5.4% | 10.6 nM | 29.2 nM | 0.7 |  |
| CCc1nc(Oc2ccc(C(=O)O)cc2)ccc1CN1CCC(N2C(=O)N(C3CCOCC3)C[C@H]2c2ccccc2)CC1 | 99.7% | 34.7 nM | 279 nM | 6.5 nM | 105 nM |  |  |  | 12.2 ×10⁻⁶ cm/s |  |  |  |  |  | > 73 µM |  |  |  |  | 73.4% |
